Type in all cases: cell-based
The target in experiment [1] is T1, P-selectin (Homo sapiens, UniProt P16109).
T1 sequence (P16109 whole entry): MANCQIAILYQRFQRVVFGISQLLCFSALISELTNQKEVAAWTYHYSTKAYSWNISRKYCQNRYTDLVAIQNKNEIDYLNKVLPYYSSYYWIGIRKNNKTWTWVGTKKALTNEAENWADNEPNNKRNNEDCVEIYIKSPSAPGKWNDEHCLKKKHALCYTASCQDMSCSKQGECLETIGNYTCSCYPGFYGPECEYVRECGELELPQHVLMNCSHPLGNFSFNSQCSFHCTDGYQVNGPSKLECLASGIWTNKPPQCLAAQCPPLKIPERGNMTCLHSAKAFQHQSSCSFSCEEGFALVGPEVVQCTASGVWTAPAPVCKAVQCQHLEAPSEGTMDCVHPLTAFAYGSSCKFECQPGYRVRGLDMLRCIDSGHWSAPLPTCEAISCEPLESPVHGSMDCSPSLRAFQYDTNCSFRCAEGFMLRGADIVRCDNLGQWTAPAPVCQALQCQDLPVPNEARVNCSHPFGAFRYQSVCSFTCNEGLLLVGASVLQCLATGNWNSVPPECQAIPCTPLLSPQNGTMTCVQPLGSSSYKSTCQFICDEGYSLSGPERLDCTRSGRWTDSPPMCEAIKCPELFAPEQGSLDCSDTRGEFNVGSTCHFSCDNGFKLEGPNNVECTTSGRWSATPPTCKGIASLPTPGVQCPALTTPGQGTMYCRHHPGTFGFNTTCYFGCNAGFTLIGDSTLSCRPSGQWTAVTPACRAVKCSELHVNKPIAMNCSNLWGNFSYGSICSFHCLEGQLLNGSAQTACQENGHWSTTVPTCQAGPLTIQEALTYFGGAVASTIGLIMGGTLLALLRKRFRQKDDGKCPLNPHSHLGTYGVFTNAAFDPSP
In words: Inhibition of HL-60 cell adhesion to recombinant human Selectin P. Put shortly: (§1)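 Recombinant human E- or P-selectin was coated in DPBS at 3 µg/mL (150 ng per well) for 3 h and blocked 1 h with DPBS/1% BSA. Inhibitor, diluted from 10 mM DPBS stock into Hanks'/20 mM Hepes pH 7.2–7.4/0.2% glucose/1% BSA, was added with 10^5 HL-60 cells for 15 min at room temperature, then washed with CaCl2-containing buffer. Bound cells were lysed and myeloperoxidase was read with o-phenylenediamine/H2O2 for 1 h at A492. Percent inhibition is relative to the no-inhibitor control.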

In experiment [2] the target is T2, E-selectin (Homo sapiens, UniProt P16581).
T2 sequence (P16581 whole entry): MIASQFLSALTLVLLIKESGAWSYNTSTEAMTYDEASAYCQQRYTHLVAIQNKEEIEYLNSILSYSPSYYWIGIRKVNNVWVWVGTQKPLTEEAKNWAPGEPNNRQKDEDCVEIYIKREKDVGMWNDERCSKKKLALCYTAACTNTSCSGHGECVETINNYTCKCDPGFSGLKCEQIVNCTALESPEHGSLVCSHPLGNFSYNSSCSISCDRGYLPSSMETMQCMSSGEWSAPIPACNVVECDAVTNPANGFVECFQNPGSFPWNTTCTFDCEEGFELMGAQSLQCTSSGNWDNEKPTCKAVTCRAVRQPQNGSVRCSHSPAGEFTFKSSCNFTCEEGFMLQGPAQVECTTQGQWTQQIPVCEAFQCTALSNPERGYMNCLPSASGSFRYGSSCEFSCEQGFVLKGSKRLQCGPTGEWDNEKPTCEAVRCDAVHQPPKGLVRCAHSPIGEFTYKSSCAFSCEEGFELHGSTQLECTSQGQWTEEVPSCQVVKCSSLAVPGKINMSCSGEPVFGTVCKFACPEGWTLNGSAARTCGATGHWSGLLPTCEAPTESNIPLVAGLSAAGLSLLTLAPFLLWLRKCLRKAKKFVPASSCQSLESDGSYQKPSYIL
In words: Inhibition of HL-60 cell adhesion to recombinant human Selectin E. In a few lines: as §1

Experiment [3] deals with T3, E-selectin (Homo sapiens) (UniProt P16581).
T3 sequence (whole entry): T2 sequence (P16581 whole entry)
The experiment is described as follows: Inhibition of HL-60 cell adhesion to recombinant human Selectin E at 50 mM. Put shortly:
as §1

Experiment [4] has as its target T4, P-selectin (Homo sapiens) (UniProt P16109).
T4 sequence (whole entry): T1 sequence (P16109 whole entry)
In words: Inhibition of HL-60 cell adhesion to recombinant human Selectin P at 50 mM.

Experiment [5] addresses T1, P-selectin. The experiment is described as follows: Inhibition of HL-60 cell adhesion to recombinant human Selectin P; Not active up to 100 mM. Put shortly:
as §1

The target of experiment [6] is T3, E-selectin (Homo sapiens). In words: Inhibition of HL-60 cell adhesion to recombinant human Selectin E at 50 mM; Not active up to 100 mM. Put shortly: as §1
In experiment [7] the target is T4, P-selectin (Homo sapiens). The experiment is described as follows: Inhibition of HL-60 cell adhesion to recombinant human Selectin P at 50 mM; Not active up to 100 mM. Put shortly: as §1

Calls of active or inactive are those of the source. The calls are words filed in the database; no cut-off is given here.

Data on eight compounds can be found in ChEMBL document CHEMBL1139646, “Sialyl Lewis(x) analogs based on a quinic acid scaffold as the fucose mimic” (Bioorg Med Chem Lett, 2005).

In general, IC50 refers to the midpoint of a concentration-inhibition curve. One may read the inhibition as the change of the read-out against control, counted positive when it falls.

Take `CCC(C)[C@H](NC(=O)[C@]1(O)C[C@@H](O)[C@@H](O)[C@H](O)C1)C(=O)O` (some centres not stated): the 50% inhibitory concentration (IC50) in experiment [1] was 19 mM; in experiment [2] (read-out: IC50), > 50 mM. The inhibition was determined as 44% in experiment [3] and 92% in experiment [4].

For `C[C@H](NC(=O)[C@]1(O)C[C@@H](O)[C@@H](O)[C@H](O)C1)C(=O)O`, the IC50 in experiment [1] and in experiment [2] (read-out: IC50) was > 50 mM in each case. The figures for the inhibition in experiment [3] and in experiment [4] were 30% and 8%, respectively.

`O=C(O)[C@]1(O)C[C@@H](O)[C@@H](O)[C@H](O)C1` [QUINIC ACID]: the concentration for half-maximal inhibition (IC50) result in experiment [2] (hl-60) and in experiment [5] was “Not Active” throughout. Further, the inhibition entry in experiment [6] and in experiment [7] was “inactive” throughout.

Regarding `O=C(O)[C@H](CO)NC(=O)[C@]1(O)C[C@@H](O)[C@@H](O)[C@H](O)C1`, the figures for the IC50 in experiment [1] and in experiment [2] (read-out: IC50) were 19.5 mM and > 50 mM, respectively. Also, the values for the inhibition in experiment [3] and in experiment [4] were 46% and 88%, respectively.

`O=C(O)CNC(=O)[C@]1(O)C[C@@H](O)[C@@H](O)[C@H](O)C1`: the IC50 in experiment [1] and in experiment [2] (read-out: IC50) was > 50 mM throughout. For the same compound, the inhibition in experiment [3] and in experiment [4] was 38% in each case.

For `O=C(O)CCCCCNC(=O)[C@]1(O)C[C@@H](O)[C@@H](O)[C@H](O)C1`, the 50% inhibitory concentration (IC50) in experiment [1] and in experiment [2] (read-out: IC50) was > 50 mM each time. Further, the figures for the inhibition in experiment [3] and in experiment [4] were 31% and 14%, respectively.

For `O=C(O)CC[C@H](NC(=O)[C@]1(O)C[C@@H](O)[C@@H](O)[C@H](O)C1)C(=O)O`, the IC50 in experiment [1] is 21 mM; in experiment [2] (read-out: IC50) it was > 50 mM. The inhibition in experiment [3] came to 43%; in experiment [4] it was 86%.

With `O=C(O)CCCNC(=O)[C@]1(O)C[C@@H](O)[C@@H](O)[C@H](O)C1`, the IC50 is 40 mM in experiment [1] and > 50 mM in experiment [2] (read-out: IC50). The inhibition came to 40% in experiment [3] and 83% in experiment [4].
